Measurements taken from ChEMBL document CHEMBL4376814, “Novel cyclin-dependent kinase 9 (CDK9) inhibitor with suppression of cancer stemness activity against non-small-cell lung cancer” (Eur J Med Chem, 2019).

Legend:
[1] = biological target: Serine/threonine-protein kinase WNK1 (Homo sapiens) (UniProt Q9H4A3); experiment: Inhibition of recombinant human WNK1 (1 to 491 residues) at 1 uM using MBP as substrate measured after 120 mins in presence of [gamma33P]ATP by scintillation counting method relative to control
[2] = tested on: Hepatocyte growth factor receptor (Homo sapiens), P08581 [Y1230H]; experiment: Inhibition of recombinant human MET A1209G/V1290L/Y1248H mutant (974 to end residues) at 1 uM using KKKGQEEEYVFIE as substrate measured after 40 mins in presence of [gamma33P]ATP by scintillation counting method relative to control
[3] = biological target: Tyrosine-protein kinase HCK (Homo sapiens) (UniProt P08631); experiment: Inhibition of recombinant human HCK (230 to 497 residues) at 1 uM using Cdc2 peptide as substrate measured after 40 mins in presence of [gamma33P]ATP by scintillation counting method relative to control
A549 [4] = experiment: Induction of apoptosis in human A549 cells after 48 hrs by AnnexinV-FITC staining-based flow cytometric analysis; assay type: functional, cell-based
[5] = biological target: G protein-coupled receptor kinase 6 (Homo sapiens) (UniProt P43250); experiment: Inhibition of recombinant full-length human GRK6 at 1 uM using casein as substrate measured after 40 mins in presence of [gamma33P]ATP by scintillation counting method relative to control
G protein-coupled receptor kinase 6 (Homo sapiens), sequence (P43250 whole entry, looked up, the tested form may be a part): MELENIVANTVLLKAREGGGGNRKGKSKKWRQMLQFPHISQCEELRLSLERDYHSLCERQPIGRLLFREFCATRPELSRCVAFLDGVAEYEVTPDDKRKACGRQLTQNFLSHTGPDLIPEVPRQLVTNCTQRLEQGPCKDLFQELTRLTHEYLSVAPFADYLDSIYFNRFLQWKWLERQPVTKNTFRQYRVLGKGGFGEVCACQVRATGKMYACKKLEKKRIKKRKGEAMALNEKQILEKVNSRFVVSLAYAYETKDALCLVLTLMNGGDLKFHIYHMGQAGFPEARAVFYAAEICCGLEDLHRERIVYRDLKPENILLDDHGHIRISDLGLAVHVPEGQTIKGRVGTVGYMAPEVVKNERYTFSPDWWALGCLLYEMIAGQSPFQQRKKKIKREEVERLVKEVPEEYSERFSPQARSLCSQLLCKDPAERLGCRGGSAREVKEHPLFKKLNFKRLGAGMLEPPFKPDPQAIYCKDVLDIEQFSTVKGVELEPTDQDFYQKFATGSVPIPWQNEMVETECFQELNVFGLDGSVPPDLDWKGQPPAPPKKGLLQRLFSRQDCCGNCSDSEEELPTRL

[6] = biological target: Serine/threonine-protein kinase SIK1 (Homo sapiens) (UniProt P57059); experiment: Inhibition of human SIK (1 to 281 residues) at 1 uM using AMARAASAAALARRR as substrate measured after 40 mins in presence of [gamma33P]ATP by scintillation counting method relative to control
Serine/threonine-protein kinase SIK1 (Homo sapiens), sequence (P57059 whole entry, the tested form may be a part): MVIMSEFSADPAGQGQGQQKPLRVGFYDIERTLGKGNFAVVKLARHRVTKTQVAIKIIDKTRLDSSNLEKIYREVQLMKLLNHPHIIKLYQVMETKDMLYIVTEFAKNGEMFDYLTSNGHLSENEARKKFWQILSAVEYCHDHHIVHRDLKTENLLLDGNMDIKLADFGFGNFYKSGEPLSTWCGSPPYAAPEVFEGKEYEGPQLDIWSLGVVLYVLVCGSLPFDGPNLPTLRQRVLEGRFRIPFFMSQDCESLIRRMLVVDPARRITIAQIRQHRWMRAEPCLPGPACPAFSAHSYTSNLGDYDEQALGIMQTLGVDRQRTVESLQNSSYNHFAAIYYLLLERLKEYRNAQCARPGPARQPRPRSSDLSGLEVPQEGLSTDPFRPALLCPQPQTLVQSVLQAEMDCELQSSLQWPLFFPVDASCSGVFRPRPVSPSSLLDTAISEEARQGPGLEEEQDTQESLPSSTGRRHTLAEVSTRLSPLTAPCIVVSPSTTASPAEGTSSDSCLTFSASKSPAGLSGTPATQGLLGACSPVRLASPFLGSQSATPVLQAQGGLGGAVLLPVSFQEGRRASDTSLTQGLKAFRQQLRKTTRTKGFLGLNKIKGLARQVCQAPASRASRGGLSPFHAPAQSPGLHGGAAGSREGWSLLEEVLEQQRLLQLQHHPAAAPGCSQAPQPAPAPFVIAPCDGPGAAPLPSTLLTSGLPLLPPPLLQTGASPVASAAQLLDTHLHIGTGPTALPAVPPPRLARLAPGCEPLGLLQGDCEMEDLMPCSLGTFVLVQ
Method in brief: (§1)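 Percent inhibition of kinase activity at a single compound concentration, measured by the outsourced Eurofins KinaseProfiler panel. Values are the mean of two independent experiments.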

[7] = biological target: Serine/threonine-protein kinase PLK1 (Homo sapiens) (UniProt P53350); experiment: Inhibition of full length human PLK1 at 1 uM using casein as substrate measured after 40 mins in presence of [gamma33P]ATP by scintillation counting method
[8] = Intrinsic clearance in CD-1 mouse liver microsomes at 2 uM in presence of NADPH measured up to 1 hr by HPLC analysis; assay type: ADME, Microsome
[9] = biological target: Macrophage colony-stimulating factor 1 receptor (Homo sapiens) (UniProt P07333); experiment: Inhibition of recombinant human Fms (538 to end residues) at 1 uM using KKKSPGEYVNIEFG as substrate measured after 40 mins in presence of [gamma33P]ATP by scintillation counting method relative to control
[10] = biological target: Mitogen-activated protein kinase kinase kinase 10 (Homo sapiens) (UniProt Q02779); experiment: Inhibition of recombinant human MLK2 (1 to 449 residues) at 1 uM using myelin basic protein as substrate measured after 40 mins in presence of [gamma33P]ATP by scintillation counting method relative to control
Mitogen-activated protein kinase kinase kinase 10 (Homo sapiens), sequence (Q02779 whole entry, looked up, the tested form may be a part): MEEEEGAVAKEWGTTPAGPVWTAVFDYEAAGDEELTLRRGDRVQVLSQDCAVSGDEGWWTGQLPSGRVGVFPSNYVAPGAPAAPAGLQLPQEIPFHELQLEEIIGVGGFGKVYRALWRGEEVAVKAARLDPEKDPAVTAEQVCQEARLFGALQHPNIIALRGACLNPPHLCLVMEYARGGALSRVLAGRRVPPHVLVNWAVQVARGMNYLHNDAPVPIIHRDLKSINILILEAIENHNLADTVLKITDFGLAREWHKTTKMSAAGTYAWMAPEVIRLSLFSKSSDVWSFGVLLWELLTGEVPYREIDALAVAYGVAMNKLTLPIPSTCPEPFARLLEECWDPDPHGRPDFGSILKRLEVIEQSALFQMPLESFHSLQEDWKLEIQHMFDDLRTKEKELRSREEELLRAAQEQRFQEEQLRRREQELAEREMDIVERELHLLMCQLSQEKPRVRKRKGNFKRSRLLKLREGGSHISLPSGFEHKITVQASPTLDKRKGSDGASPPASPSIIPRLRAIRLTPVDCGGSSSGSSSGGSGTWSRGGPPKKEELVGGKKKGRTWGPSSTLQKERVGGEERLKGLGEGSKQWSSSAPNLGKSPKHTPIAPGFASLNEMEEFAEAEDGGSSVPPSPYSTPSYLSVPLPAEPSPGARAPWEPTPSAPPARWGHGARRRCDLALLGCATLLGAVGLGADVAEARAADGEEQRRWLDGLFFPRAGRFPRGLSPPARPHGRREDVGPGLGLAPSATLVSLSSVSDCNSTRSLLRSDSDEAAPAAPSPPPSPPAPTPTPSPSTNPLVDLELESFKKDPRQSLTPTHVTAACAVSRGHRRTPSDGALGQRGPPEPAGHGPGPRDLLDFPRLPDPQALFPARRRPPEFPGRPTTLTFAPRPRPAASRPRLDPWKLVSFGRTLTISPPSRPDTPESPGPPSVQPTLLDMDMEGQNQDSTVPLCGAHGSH

A549 [11] = experiment: Induction of apoptosis in human A549 cells assessed as late apoptotic cells at 0.5 uM after 48 hrs by AnnexinV-FITC/PI staining-based flow cytometric analysis (reference value: 7.66%); assay type: functional
[12] = biological target: Homeodomain-interacting protein kinase 1 (Homo sapiens) (UniProt Q86Z02); experiment: Inhibition of recombinant human activated HIPK1 (158 to 555 residues) at 1 uM using myelin basic protein as substrate measured after 40 mins in presence of [gamma33P]ATP by scintillation counting method relative to control
Homeodomain-interacting protein kinase 1 (Homo sapiens), sequence (Q86Z02 whole entry, looked up, the tested form may be a part): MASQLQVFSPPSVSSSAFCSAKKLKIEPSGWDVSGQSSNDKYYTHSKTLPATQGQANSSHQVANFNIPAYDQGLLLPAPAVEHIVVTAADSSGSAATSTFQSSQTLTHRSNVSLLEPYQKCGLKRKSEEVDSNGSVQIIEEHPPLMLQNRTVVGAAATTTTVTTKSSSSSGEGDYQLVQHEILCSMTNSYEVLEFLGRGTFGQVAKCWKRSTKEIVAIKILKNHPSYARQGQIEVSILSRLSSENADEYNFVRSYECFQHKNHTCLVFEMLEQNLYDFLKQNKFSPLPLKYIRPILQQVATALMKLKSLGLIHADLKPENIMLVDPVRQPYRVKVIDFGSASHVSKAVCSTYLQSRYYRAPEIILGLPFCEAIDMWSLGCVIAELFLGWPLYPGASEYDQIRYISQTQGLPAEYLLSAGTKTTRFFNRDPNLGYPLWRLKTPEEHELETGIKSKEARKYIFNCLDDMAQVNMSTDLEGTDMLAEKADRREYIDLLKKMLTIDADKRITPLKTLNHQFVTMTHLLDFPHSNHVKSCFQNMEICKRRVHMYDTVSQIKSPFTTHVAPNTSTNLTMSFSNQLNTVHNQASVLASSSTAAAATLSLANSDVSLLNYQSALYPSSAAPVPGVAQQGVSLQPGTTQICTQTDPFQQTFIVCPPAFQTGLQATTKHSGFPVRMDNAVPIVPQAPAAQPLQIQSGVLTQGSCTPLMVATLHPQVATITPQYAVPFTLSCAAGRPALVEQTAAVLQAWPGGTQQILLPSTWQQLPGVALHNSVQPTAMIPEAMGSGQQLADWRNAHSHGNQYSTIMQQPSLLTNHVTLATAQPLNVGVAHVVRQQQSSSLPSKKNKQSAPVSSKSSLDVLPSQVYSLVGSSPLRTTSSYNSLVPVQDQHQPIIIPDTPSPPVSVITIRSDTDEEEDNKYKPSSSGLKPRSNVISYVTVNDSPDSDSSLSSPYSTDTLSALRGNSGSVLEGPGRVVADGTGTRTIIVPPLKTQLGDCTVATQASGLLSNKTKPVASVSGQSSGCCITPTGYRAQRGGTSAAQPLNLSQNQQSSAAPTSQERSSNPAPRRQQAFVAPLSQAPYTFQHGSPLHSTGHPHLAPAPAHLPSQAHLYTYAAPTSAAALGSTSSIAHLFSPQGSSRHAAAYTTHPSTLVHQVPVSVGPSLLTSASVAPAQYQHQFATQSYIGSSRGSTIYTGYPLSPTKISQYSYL

[13] = biological target: CDC7/Cyclin B1 (Homo sapiens) (UniProt P14635+O00311); experiment: Inhibition of recombinant full-length human CDC7/cyclinB1 at 1 uM using Histone H1 as substrate measured after 120 mins in presence of [gamma33P]ATP by scintillation counting method relative to control; assay type: protein-complex assay
CDC7/Cyclin B1 (Homo sapiens), sequence (O00311 whole entry, looked up): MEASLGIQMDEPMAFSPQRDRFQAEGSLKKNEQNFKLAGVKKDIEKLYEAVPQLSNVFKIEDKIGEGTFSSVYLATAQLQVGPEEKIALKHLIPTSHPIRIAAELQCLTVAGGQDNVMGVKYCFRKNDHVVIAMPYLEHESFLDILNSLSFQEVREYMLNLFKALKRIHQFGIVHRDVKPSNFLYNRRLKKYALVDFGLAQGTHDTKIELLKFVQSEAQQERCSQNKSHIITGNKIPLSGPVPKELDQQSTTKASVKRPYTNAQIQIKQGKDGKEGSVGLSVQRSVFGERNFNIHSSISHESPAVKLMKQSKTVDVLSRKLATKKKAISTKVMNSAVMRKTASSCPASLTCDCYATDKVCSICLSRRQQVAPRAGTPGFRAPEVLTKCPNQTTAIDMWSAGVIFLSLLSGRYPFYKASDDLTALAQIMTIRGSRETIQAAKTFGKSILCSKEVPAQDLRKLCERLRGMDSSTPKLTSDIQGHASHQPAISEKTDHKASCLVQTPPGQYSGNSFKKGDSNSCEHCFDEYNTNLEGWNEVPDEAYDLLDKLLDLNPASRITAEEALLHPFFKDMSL
CDC7/Cyclin B1 (Homo sapiens), sequence (P14635 whole entry, looked up): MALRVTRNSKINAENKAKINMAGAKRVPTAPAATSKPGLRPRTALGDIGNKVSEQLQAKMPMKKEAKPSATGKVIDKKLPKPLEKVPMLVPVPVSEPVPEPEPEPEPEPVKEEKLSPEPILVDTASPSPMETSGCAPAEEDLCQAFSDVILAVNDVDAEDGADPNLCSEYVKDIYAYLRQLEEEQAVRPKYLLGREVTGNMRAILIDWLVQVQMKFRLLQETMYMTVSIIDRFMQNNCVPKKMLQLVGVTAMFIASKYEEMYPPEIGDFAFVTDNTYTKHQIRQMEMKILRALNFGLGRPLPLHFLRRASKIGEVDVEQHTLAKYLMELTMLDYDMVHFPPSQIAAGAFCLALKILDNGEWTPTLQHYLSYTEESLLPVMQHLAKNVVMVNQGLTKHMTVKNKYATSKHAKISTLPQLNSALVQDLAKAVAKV

NCI-H1975 = experiment: Antiproliferative activity against human NCI-H1975 cells assessed as inhibition of cell viability after 72 hrs by CCK-8 assay; assay type: functional, cell-based; settings: NCI-H1975, 72 h
Method in brief: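 Cells kept at 37 °C, 5% CO2 in DMEM or RPMI-1640 with 10% FBS and 1% penicillin/streptomycin, then seeded at 3000 cells/well (adherent) or 10,000 cells/well (suspension). Exposed to a range of concentrations for 72 h. CCK-8 added for 1-4 h before reading A450. […] Three independent experiments.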

[14] = biological target: Serine/threonine-protein kinase tousled-like 2 (Homo sapiens) (UniProt Q86UE8); experiment: Inhibition of human TLK2 (387 to end residues) at 1 uM using casein as substrate measured after 40 mins in presence of [gamma33P]ATP by scintillation counting method relative to control; method in brief: as §1
CDK9/cyclin T1 = CDK9/cyclin T1 (Homo sapiens, UniProt P50750); experiment: Inhibition of recombinant full-length human CDK9/cyclinT1 using KTFCGTPEYLAPEVRREPRILSEEEQEMFRDFDYIADWC peptide as substrate measured after 40 mins in presence of [gamma33P]ATP by scintillation counting method; assay type: protein-complex assay
Method in brief: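 IC50 against CDK9/cyclin T1, determined by the outsourced Eurofins KinaseProfiler service. Values are the mean of two independent experiments.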

[15] = biological target: Dual specificity tyrosine-phosphorylation-regulated kinase 1A (Homo sapiens) (UniProt Q13627); experiment: Inhibition of recombinant full-length human DYRK1A at 1 uM using RRRFRPASPLRGPPK as substrate measured after 40 mins in presence of [gamma33P]ATP by scintillation counting method relative to control
[16] = biological target: Serine/threonine-protein kinase Nek6 (Homo sapiens) (UniProt Q9HC98); experiment: Inhibition of recombinant human NEK6 (2 to end residues) at 1 uM using FLAKSFGSPNRAY as substrate measured after 40 mins in presence of [gamma33P]ATP by scintillation counting method relative to control
Serine/threonine-protein kinase Nek6 (Homo sapiens), sequence (Q9HC98 whole entry): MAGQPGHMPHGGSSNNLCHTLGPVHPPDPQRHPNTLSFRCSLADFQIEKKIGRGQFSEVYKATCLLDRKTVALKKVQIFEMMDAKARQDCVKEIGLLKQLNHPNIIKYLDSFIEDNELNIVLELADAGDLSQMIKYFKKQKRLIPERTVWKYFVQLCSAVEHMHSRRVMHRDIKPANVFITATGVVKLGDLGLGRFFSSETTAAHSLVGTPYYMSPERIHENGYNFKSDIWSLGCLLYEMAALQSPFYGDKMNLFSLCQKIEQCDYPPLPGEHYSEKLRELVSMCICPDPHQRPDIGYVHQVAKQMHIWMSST

[17] = tested on: RAC-gamma serine/threonine-protein kinase (Homo sapiens), Q9Y243 [S472D]; experiment: Inhibition of recombinant human pkb-gamma S472D mutant (117 to end residues) S472D mutant at 1 uM using GRPRTSSFAEGKK as substrate measured after 40 mins in presence of [gamma33P]ATP by scintillation counting method relative to control
[18] = tested on: Glycogen synthase kinase-3 beta (Homo sapiens), P49841 [UNDEFINED MUTATION]; experiment: Inhibition of human recombinant GSK3beta H350L mutant (2 to end residues) at 1 uM using YRRAAVPPSPSLSR as substrate incubated for 40 mins in presence of [gamma-33P]ATP at Km concentration by radiometric assay relative to control
Method in brief: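 Single-point inhibition at 1 µM was measured in the Eurofins KinaseProfiler panel. Values are the mean of two independent experiments.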

NCI-H1299 = experiment: Induction of apoptosis in human H1299 cells assessed as viable cells at 0.5 uM after 48 hrs by AnnexinV-FITC/PI staining-based flow cytometric analysis (reference value: 97.1%); assay type: functional; settings: NCI-H1299, 48 h, read-out: Activity
[19] = biological target: BDNF/NT-3 growth factors receptor (Homo sapiens) (UniProt Q16620); experiment: Inhibition of recombinant human TRKB (455 to end residues) at 1 uM using poly(Glu, Tyr) 4:1 as substrate measured after 40 mins in presence of [gamma33P]ATP by scintillation counting method relative to control

CN(C)C(=O)c1cc2cnc(Nc3ccc(NC(=O)CCCCCCCN=C=S)cc3)nc2n1C1CCCC1
inhibition [1]: 6% | inhibition [2]: 62% | inhibition [3]: 9% | Activity (A549 [4]): Dose-dependent effect | inhibition [5]: 5% | inhibition [6]: 51% | inhibition [7]: -2% | CLH [8]: 0.1 mL/min/mg | inhibition [9]: 68% | inhibition [10]: 65% | Activity (A549 [11]): 13.8% | inhibition [12]: 9% | inhibition [13]: 75% | IC50 (NCI-H1975): 837 nM | inhibition [14]: 8% | IC50 (CDK9/cyclin T1): 11 nM | inhibition [15]: 2% | inhibition [16]: 4% | inhibition [17]: 10% | inhibition [18]: 32% | viability at 0.5 µM (NCI-H1299): 94.5% | inhibition [19]: 92%
